Experimental data from ChEMBL document CHEMBL1146365, “Synthesis and biological evaluation of new N-(2-hydroxy-4(or 5)-nitro/aminophenyl)benzamides and phenylacetamides as antimicrobial agents” (2007).
Converted amounts (≈) assume the structure as drawn.

Columns and labels:
[1] = tested on: Candida albicans; test: Antifungal activity against Candida albicans ATCC 10231 assessed after 48 hrs by serial dilution method; format: functional; conditions: ATCC 10231, 48 h
How it was run: (§1)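 Broth microdilution per CLSI M27-A in RPMI-1640 with L-glutamine, MOPS-buffered pH 7, with 2-fold compound dilutions. Yeasts were subcultured twice on SDA at 35 °C for 24–48 h. Inoculum was diluted from McFarland 0.5 to 10^4 cfu/ml, giving 10^3 cfu/ml in wells. Incubated 35 °C, humid chamber, 48 h, in triplicate. MIC = lowest concentration with no macroscopic growth.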

[2] = tested on: Staphylococcus aureus; test: Antibacterial activity against Staphylococcus aureus ATCC 25923 assessed after 24 hrs by serial dilution method; format: functional
How it was run: (§2)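 Strains were subcultured twice on MHA at 37 °C overnight. Inoculum was diluted from McFarland 0.5 to 10^5 cfu/ml, giving 10^4 cfu/ml in wells. Solvent, medium and organism-only controls were included. Incubated 37 °C, humid chamber, 24 h, in triplicate. MIC = lowest concentration with no macroscopic growth.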

[3] = tested on: Klebsiella pneumoniae; test: Antibacterial activity against Klebsiella pneumoniae RSHM 574 assessed after 24 hrs by serial dilution method
[4] = tested on: Escherichia coli; test: Antibacterial activity against Escherichia coli isolate assessed after 24 hrs by serial dilution method; format: functional; how it was run: as §2
[5] = tested on: Pseudomonas aeruginosa; test: Antibacterial activity against Pseudomonas aeruginosa ATCC […] assessed after 24 hrs by serial dilution method
[6] = tested on: Klebsiella pneumoniae; test: Antibacterial activity against Klebsiella pneumoniae isolate assessed after 24 hrs by serial dilution method; format: functional; how it was run: as §2
[7] = tested on: Bacillus subtilis; test: Antibacterial activity against Bacillus subtilis ATCC 6633 assessed after 24 hrs by serial dilution method; format: functional; how it was run: as §2
[8] = tested on: Pseudomonas aeruginosa; test: Antibacterial activity against Pseudomonas aeruginosa isolate assessed after 24 hrs by serial dilution method; format: functional; how it was run: as §2
[9] = tested on: Staphylococcus aureus; test: Antibacterial activity against drug-resistant Staphylococcus aureus assessed after 24 hrs by serial dilution method
[10] = tested on: Candida albicans; test: Antifungal activity against Candida albicans isolate assessed after 48 hrs by serial dilution method; format: functional; how it was run: as §1
[11] = tested on: Bacillus subtilis; test: Antibacterial activity against drug-resistant Bacillus subtilis assessed after 24 hrs by serial dilution method
[12] = tested on: Escherichia coli; test: Antibacterial activity against Escherichia coli ATCC assessed after 24 hrs by serial dilution method
[13] = tested on: Escherichia coli; test: Antibacterial activity against Escherichia coli ATCC 25922 assessed after 24 hrs by serial dilution method

`Nc1ccc(O)c(NC(=O)c2ccccc2)c1` was tested, and the MIC [1] was 125 µg/mL (≈ 548 µM), the MIC ([2]; ATCC 25923, 24 h) was 31.2 µg/mL (≈ 137 µM) and the MIC [3] was 125 µg/mL (≈ 548 µM). It also gave an MIC [4] of 250 µg/mL (≈ 1100 µM), an MIC [5] of 125 µg/mL (≈ 548 µM) and an MIC [6] of 250 µg/mL (≈ 1100 µM). For the same molecule, the MIC ([7]; ATCC 6633, 24 h) was 15.6 µg/mL (≈ 68.3 µM), the MIC [8] was 250 µg/mL (≈ 1100 µM) and the MIC [9] was 31.2 µg/mL (≈ 137 µM). The MIC [10] was 125 µg/mL (≈ 548 µM), the MIC [11] was 62.5 µg/mL (≈ 274 µM) and the MIC [12] was 125 µg/mL (≈ 548 µM).

`Cc1ccc(CC(=O)Nc2ccc([N+](=O)[O-])cc2O)cc1` showed an MIC [1] of 62.5 µg/mL (≈ 218 µM), an MIC ([2]; ATCC 25923, 24 h) of 250 µg/mL (≈ 873 µM) and an MIC [3] of 125 µg/mL (≈ 437 µM). For the same molecule, the MIC [4] was 250 µg/mL (≈ 873 µM), the MIC [5] was 250 µg/mL (≈ 873 µM) and the MIC [6] was 250 µg/mL (≈ 873 µM). For the same molecule, the MIC ([7]; ATCC 6633, 24 h) was 125 µg/mL (≈ 437 µM), the MIC [8] was 250 µg/mL (≈ 873 µM) and the MIC [9] was 500 µg/mL (≈ 1750 µM). For the same molecule, the MIC [10] was 250 µg/mL (≈ 873 µM), the MIC [11] was 250 µg/mL (≈ 873 µM) and the MIC [12] was 125 µg/mL (≈ 437 µM).

Work on `O=C(Nc1ccc([N+](=O)[O-])cc1O)c1ccc(Br)cc1` yielded an MIC [1] of 250 µg/mL (≈ 742 µM), an MIC ([2]; ATCC 25923, 24 h) of 7.8 µg/mL (≈ 23.1 µM) and an MIC [3] of 125 µg/mL (≈ 371 µM). The MIC [4] was 250 µg/mL (≈ 742 µM), the MIC [5] was 250 µg/mL (≈ 742 µM) and the MIC [6] was 125 µg/mL (≈ 371 µM). The MIC ([7]; ATCC 6633, 24 h) was 3.9 µg/mL (≈ 11.6 µM), the MIC [8] was 250 µg/mL (≈ 742 µM) and the MIC [9] was 500 µg/mL (≈ 1480 µM). For the same molecule, the MIC [10] was 125 µg/mL (≈ 371 µM), the MIC [11] was 1.95 µg/mL (≈ 5.78 µM) and the MIC [12] was 62.5 µg/mL (≈ 185 µM).

`CC(C)(C)c1ccc(C(=O)Nc2ccc(N)cc2O)cc1` was tested, and the MIC [1] was 62.5 µg/mL (≈ 220 µM), the MIC ([2]; ATCC 25923, 24 h) was 15.6 µg/mL (≈ 54.9 µM) and the MIC [3] was 125 µg/mL (≈ 440 µM). It also gave an MIC [4] of 125 µg/mL (≈ 440 µM), an MIC [5] of 62.5 µg/mL (≈ 220 µM) and an MIC [6] of 125 µg/mL (≈ 440 µM). For the same molecule, the MIC ([7]; ATCC 6633, 24 h) was 15.6 µg/mL (≈ 54.9 µM), the MIC [8] was 62.5 µg/mL (≈ 220 µM) and the MIC [9] was 7.8 µg/mL (≈ 27.4 µM). For the same molecule, the MIC [10] was 62.5 µg/mL (≈ 220 µM), the MIC [11] was 7.8 µg/mL (≈ 27.4 µM) and the MIC [12] was 125 µg/mL (≈ 440 µM).

`Cc1ccc(CC(=O)Nc2cc([N+](=O)[O-])ccc2O)cc1` was tested, and the MIC [1] was 250 µg/mL (≈ 873 µM), the MIC ([2]; ATCC 25923, 24 h) was 250 µg/mL (≈ 873 µM) and the MIC [3] was 125 µg/mL (≈ 437 µM). For the same molecule, the MIC [4] was 250 µg/mL (≈ 873 µM), the MIC [5] was 125 µg/mL (≈ 437 µM) and the MIC [6] was 250 µg/mL (≈ 873 µM). For the same molecule, the MIC ([7]; ATCC 6633, 24 h) was 15.6 µg/mL (≈ 54.5 µM), the MIC [8] was 250 µg/mL (≈ 873 µM) and the MIC [9] was 125 µg/mL (≈ 437 µM). It also gave an MIC [10] of 250 µg/mL (≈ 873 µM), an MIC [11] of 62.5 µg/mL (≈ 218 µM) and an MIC [12] of 125 µg/mL (≈ 437 µM).

Work on `Nc1ccc(NC(=O)c2ccccc2)c(O)c1` yielded an MIC [1] of 62.5 µg/mL (≈ 274 µM), an MIC ([2]; ATCC 25923, 24 h) of 125 µg/mL (≈ 548 µM) and an MIC [3] of 125 µg/mL (≈ 548 µM). For the same molecule, the MIC [4] was 125 µg/mL (≈ 548 µM), the MIC [5] was 125 µg/mL (≈ 548 µM) and the MIC [6] was 250 µg/mL (≈ 1100 µM). For the same molecule, the MIC ([7]; ATCC 6633, 24 h) was 62.5 µg/mL (≈ 274 µM), the MIC [8] was 250 µg/mL (≈ 1100 µM) and the MIC [9] was 15.6 µg/mL (≈ 68.3 µM). It also gave an MIC [10] of 62.5 µg/mL (≈ 274 µM), an MIC [11] of 62.5 µg/mL (≈ 274 µM) and an MIC [12] of 125 µg/mL (≈ 548 µM).

With `Nc1ccc(NC(=O)Cc2ccc(Cl)cc2)c(O)c1` the MIC [1] was 125 µg/mL (≈ 452 µM), the MIC ([2]; ATCC 25923, 24 h) was 62.5 µg/mL (≈ 226 µM) and the MIC [3] was 125 µg/mL (≈ 452 µM). The MIC [4] was 125 µg/mL (≈ 452 µM), the MIC [5] was 125 µg/mL (≈ 452 µM) and the MIC [6] was 250 µg/mL (≈ 903 µM). For the same molecule, the MIC ([7]; ATCC 6633, 24 h) was 250 µg/mL (≈ 903 µM), the MIC [8] was 125 µg/mL (≈ 452 µM) and the MIC [9] was 31.2 µg/mL (≈ 113 µM). The MIC [10] was 125 µg/mL (≈ 452 µM), the MIC [11] was 62.5 µg/mL (≈ 226 µM) and the MIC [12] was 125 µg/mL (≈ 452 µM).

With `O=C(Cc1ccc(F)cc1)Nc1ccc([N+](=O)[O-])cc1O` the MIC [1] was 125 µg/mL (≈ 431 µM), the MIC ([2]; ATCC 25923, 24 h) was 125 µg/mL (≈ 431 µM) and the MIC [3] was 250 µg/mL (≈ 861 µM). The MIC [4] was 250 µg/mL (≈ 861 µM), the MIC [5] was 125 µg/mL (≈ 431 µM) and the MIC [6] was 125 µg/mL (≈ 431 µM). It also gave an MIC ([7]; ATCC 6633, 24 h) of 250 µg/mL (≈ 861 µM), an MIC [8] of 250 µg/mL (≈ 861 µM) and an MIC [9] of 62.5 µg/mL (≈ 215 µM). It also gave an MIC [10] of 125 µg/mL (≈ 431 µM), an MIC [11] of 31.2 µg/mL (≈ 108 µM) and an MIC [12] of 125 µg/mL (≈ 431 µM).

Molecule `CC(C)(C)c1ccc(C(=O)Nc2ccc([N+](=O)[O-])cc2O)cc1` has an MIC [1] of 250 µg/mL (≈ 795 µM), an MIC ([2]; ATCC 25923, 24 h) of 7.8 µg/mL (≈ 24.8 µM) and an MIC [3] of 125 µg/mL (≈ 398 µM). It also gave an MIC [4] of 250 µg/mL (≈ 795 µM), an MIC [5] of 125 µg/mL (≈ 398 µM) and an MIC [6] of 250 µg/mL (≈ 795 µM). The MIC ([7]; ATCC 6633, 24 h) was 7.8 µg/mL (≈ 24.8 µM), the MIC [8] was 250 µg/mL (≈ 795 µM) and the MIC [9] was 1.95 µg/mL (≈ 6.2 µM). For the same molecule, the MIC [10] was 125 µg/mL (≈ 398 µM), the MIC [11] was 15.6 µg/mL (≈ 49.6 µM) and the MIC [12] was 125 µg/mL (≈ 398 µM).

`O=C(Nc1cc([N+](=O)[O-])ccc1O)c1ccc(F)cc1` gave an MIC [1] of 62.5 µg/mL (≈ 226 µM), an MIC ([2]; ATCC 25923, 24 h) of 7.8 µg/mL (≈ 28.2 µM) and an MIC [3] of 31.2 µg/mL (≈ 113 µM). The MIC [4] was 125 µg/mL (≈ 453 µM), the MIC [5] was 62.5 µg/mL (≈ 226 µM) and the MIC [6] was 125 µg/mL (≈ 453 µM). It also gave an MIC ([7]; ATCC 6633, 24 h) of 3.9 µg/mL (≈ 14.1 µM), an MIC [8] of 125 µg/mL (≈ 453 µM) and an MIC [9] of 15.6 µg/mL (≈ 56.5 µM). It also gave an MIC [10] of 62.5 µg/mL (≈ 226 µM), an MIC [11] of 62.5 µg/mL (≈ 226 µM) and an MIC [12] of 125 µg/mL (≈ 453 µM).

`O=C(Cc1ccc(F)cc1)Nc1cc([N+](=O)[O-])ccc1O` was tested, and the MIC [1] was 250 µg/mL (≈ 861 µM), the MIC ([2]; ATCC 25923, 24 h) was 31.2 µg/mL (≈ 108 µM) and the MIC [3] was 125 µg/mL (≈ 431 µM). The MIC [4] was 250 µg/mL (≈ 861 µM), the MIC [5] was 250 µg/mL (≈ 861 µM) and the MIC [6] was 125 µg/mL (≈ 431 µM). For the same molecule, the MIC ([7]; ATCC 6633, 24 h) was 15.6 µg/mL (≈ 53.7 µM), the MIC [8] was 250 µg/mL (≈ 861 µM) and the MIC [9] was 31.2 µg/mL (≈ 108 µM). The MIC [10] was 125 µg/mL (≈ 431 µM), the MIC [11] was 31.2 µg/mL (≈ 108 µM) and the MIC [12] was 62.5 µg/mL (≈ 215 µM).

With GENTAMICIN SULFATE the MIC [2] was > 4100 µg/mL, the MIC [3] was > 4100 µg/mL and the MIC [4] was 0.97 µg/mL. It also gave an MIC [6] of 1020 µg/mL, an MIC [7] of 512 µg/mL and an MIC [8] of 1020 µg/mL. It also gave an MIC [9] of 1020 µg/mL, an MIC [11] of 2050 µg/mL and an MIC [13] of 1020 µg/mL.
